From PubChem BioAssay
Apaf1 inhib = inhibitors of human Apaf-1 apoptosome, primary screen, biochemical, DEVD-Rh110 fluorescence, uHTS | Apoptotic protease-activating factor 1 (Homo sapiens), O14727 | reconstituted apoptosome caspase-3 activity | inhibition, % at 20 µM | actives 0.71% (n = 330,000); active = inhibition of at least 40% at 20 µM;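 also: plate controls were DMSO wells for no effect and DEVD-CHO caspase inhibitor wells for full effect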
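Material: cell-free apoptosome with Apaf-1, procaspase-3 and caspase-9; Buffer or medium: Hepes pH 7.5 with detergent and BSA; Reagent: cytochrome c trigger plus (Z-DEVD)2-Rh110 caspase-3 substrate; Times: compound with Apaf-1, dATP, procaspase-3 30 min, then 50 min reaction, room temperature; Technique: Rh110 fluorescence intensity.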
MEKK2wt PB1 HTS = modulators of MEK5 binding to wildtype MEKK2, primary screen, biochemical, multiplex bead flow cytometry, Alexa488-MEK5; Mitogen-activated protein kinase kinase kinase 2 (Homo sapiens), Q9Y2U5; Alexa488-MEK5 binding to MEKK2 WT; actives lie on both sides; binding response (% of control), % at 10 µM; actives 1.1% (n = 290,000); AID 1531, 2009; in the data active = binding response below about 67% or above about 130%
Pemphigus Ab inh = inhibitors of pemphigus antibody binding to DSG3, primary screen, biochemical, bead-based, flow cytometry, scFv-GFP | DSG3-coupled beads, scFv-anti-DSG3-GFP binding; hits give low values | binding (percent of control), % at 10 µM | actives 0.48% (n = 310,000) | AID 588358, 2011;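 active = binding more than 3 SD below its plate's average and above zero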;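 also: hits lower antibody fragment binding to DSG3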
Target sequence (P32926 whole entry, looked up, the tested form may be a part): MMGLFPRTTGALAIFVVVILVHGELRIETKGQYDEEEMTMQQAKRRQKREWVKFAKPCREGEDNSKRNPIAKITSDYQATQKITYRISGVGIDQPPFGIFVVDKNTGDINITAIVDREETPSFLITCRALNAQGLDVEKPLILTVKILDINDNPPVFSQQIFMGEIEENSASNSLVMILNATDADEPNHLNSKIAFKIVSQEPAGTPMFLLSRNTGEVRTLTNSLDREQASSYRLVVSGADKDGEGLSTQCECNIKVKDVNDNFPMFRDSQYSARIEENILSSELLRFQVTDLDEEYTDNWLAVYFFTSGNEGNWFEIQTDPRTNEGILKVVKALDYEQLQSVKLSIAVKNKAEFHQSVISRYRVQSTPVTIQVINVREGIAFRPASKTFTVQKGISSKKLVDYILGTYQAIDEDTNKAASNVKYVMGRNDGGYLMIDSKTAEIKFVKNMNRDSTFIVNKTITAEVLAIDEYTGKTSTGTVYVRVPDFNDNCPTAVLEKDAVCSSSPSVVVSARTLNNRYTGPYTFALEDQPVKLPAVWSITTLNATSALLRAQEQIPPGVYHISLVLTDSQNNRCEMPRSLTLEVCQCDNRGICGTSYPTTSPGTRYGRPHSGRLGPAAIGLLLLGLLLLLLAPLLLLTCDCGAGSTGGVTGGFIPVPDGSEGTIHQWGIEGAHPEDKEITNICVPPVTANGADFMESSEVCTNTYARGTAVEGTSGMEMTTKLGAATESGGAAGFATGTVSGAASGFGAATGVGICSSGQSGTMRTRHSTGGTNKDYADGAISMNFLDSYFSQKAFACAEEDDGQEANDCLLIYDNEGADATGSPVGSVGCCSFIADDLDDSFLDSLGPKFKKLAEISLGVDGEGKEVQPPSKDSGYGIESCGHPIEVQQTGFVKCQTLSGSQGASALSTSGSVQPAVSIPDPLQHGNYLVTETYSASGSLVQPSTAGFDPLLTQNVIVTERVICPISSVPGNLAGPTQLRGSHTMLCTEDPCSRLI
MEKK2mut PB1 HTS = MEK5 binding signal on mutant MEKK2 PB1, primary screen, biochemical, multiplex bead flow cytometry, Alexa488-MEK5; percent response, % at 10 µM; actives 0.35% (n = 290,000); Alexa488-MEK5 binding to MEKK2 mutant; in the data active = percent response above about 24%, passing the limit was not always enough
MEKK3 PB1 HTS = modulators of MEKK3-MEK5 PB1 binding, primary screen, biochemical, wildtype MEKK3, multiplex bead flow cytometry, Alexa488-MEK5. bead-based flow cytometry, Alexa488-MEK5 binding to MEKK3; actives lie on both sides; 0 = blocked by unlabeled MEK5, 100 = vehicle. binding response (% of control), % at 10 µM. actives 1.4% (n = 290,000). AID 1529, 2009;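 active = binding response more than 3 SD above or below the average of its plate-row segment, actives on both sides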;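 also: Alexa488 bead fluorescence after subtracting the streptavidin-only scavenger bead signal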
UBC13 polyUb = UBC13 polyubiquitin chain formation inhibitors, primary screen, biochemical, TR-FRET, uHTS. Ubiquitin-conjugating enzyme E2 N (Homo sapiens), P61088. inhibition, % at 20 µM. actives 0.47% (n = 330,000). AID 485273, 2010; in the data active = inhibition above about 45%, passing the limit was not always enough
Casp3 counter = CASP3 inhibitor validation, counterassay for project on UBE2N polyubiquitination blockers, biochemical, one dose; shares compounds with UBC13 polyUb; AID 488856, 2010; inhibition, % at 20 µM; Recombinant caspase-3, Caspase-Glo 3/7 luminescence, 60 min; actives 4% (n = 1,400);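 active = mean inhibition across replicates above about 26%, limit read from the data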;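 also: plate controls were DMSO with caspase-3 for no effect and DMSO wells lacking enzyme for full effect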
UBC13 confirm = UBC13 polyubiquitination inhibitors, single-point retest, confirmation, biochemical, TR-FRET, single concentration; shares compounds with UBC13 polyUb; actives 68% (n = 1,400); inhibition, % at 10 µM; in the data active = inhibition above about 45%
Apaf-1 inh conf2 = Apaf-1 inhibitors, single-dose retest, confirmation, biochemical, fluorescence, DEVD-Rh110, 20 µM; AID 504614, 2011; reconstituted apoptosome, caspase-3 DEVD-Rh110 fluorescence; shares compounds with Apaf1 inhib; inhibition, % at 20 µM; actives 25% (n = 1,800);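 active = mean inhibition of at least 40% at 20 µM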;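 also: plate controls were DMSO wells for no effect and DEVD-CHO caspase inhibitor control wells for full effect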
Rh110 interf inh = Rh110 fluorescence interference by putative Apaf-1 inhibitors, confirmation, artefact control for Apaf-1 inhibitor project, biochemical, 20 µM | shares compounds with Apaf1 inhib | quenched caspase reaction | activation (fluorescence interference), % at 20 µM | 1,800 tested, under 10 active | AID 504615, 2011;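 active = signal rise of 40% or more at 20 µM, treated as a fluorescence artifact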
Apaf1 inh interf = fluorescence interference of Apaf-1 inhibitor hits, dose response, artefact control for Apaf-1 inhibitor project; AID 588538, 2011; shares compounds with Apaf1 inhib; 460 tested, under 10 active; IC50, µM; fluorescence interference counterscreen, Apaf-1 assay format; call rule not given here
* marks the source's active call; other numbers are inactive results. Most compounds without a hit are left out; they make up all but 3.2% or so of the library.

Results for Clc1ccc(C(c2ccc(Cl)cc2)n2cc[n+](CC(OCc3ccc(Cl)cc3Cl)c3ccc(Cl)cc3Cl)c2)cc1 (centres undefined) ?
Apaf1 inhib: 89*; Pemphigus Ab inh: 142; UBC13 polyUb: 104*; Casp3 counter: -3; UBC13 confirm: 106*; Apaf-1 inh conf2: 79*; Rh110 interf inh: 8; Apaf1 inh interf: >100

What do the screens show for `CC(=O)c1cc(C#N)c(N2CCN(C)CC2)nc1C`?
Apaf1 inhib: 0; MEKK2wt PB1 HTS: 96; Pemphigus Ab inh: 103; MEKK2mut PB1 HTS: -1; MEKK3 PB1 HTS: 103; UBC13 polyUb: 6

What do the screens show for `Cc1ccc2c(c1)C1CN(C)CCC1N2C(=O)CCCN1C(=O)c2cccc3cccc(c23)C1=O` (centres undefined)?
Apaf1 inhib: -14; MEKK2wt PB1 HTS: 103; Pemphigus Ab inh: 98; MEKK2mut PB1 HTS: -3; MEKK3 PB1 HTS: 95; UBC13 polyUb: 89*; Casp3 counter: -2; UBC13 confirm: 101*

What do the screens show for `O=C(c1ccc(-c2ccccc2)cc1)C1CCCN(Cc2ccn[nH]2)C1` (centres undefined)?
Apaf1 inhib: 1; MEKK2wt PB1 HTS: 105; Pemphigus Ab inh: 103; MEKK2mut PB1 HTS: 3; MEKK3 PB1 HTS: 104; UBC13 polyUb: -22

Results for CC/C(=N\N1CCCCC1)c1c(O)[nH]c(=O)[nH]c1=O ?
Apaf1 inhib: -19; MEKK2wt PB1 HTS: 109; Pemphigus Ab inh: 109; MEKK2mut PB1 HTS: 1; MEKK3 PB1 HTS: 106; UBC13 polyUb: -11

Results for CN1C(=O)C(=Cc2sc(=O)n(-c3ccccc3)c2N(C)C)C(=O)N(C)C1=O ?
Apaf1 inhib: -27; MEKK2wt PB1 HTS: 103; Pemphigus Ab inh: 118; MEKK2mut PB1 HTS: 4; MEKK3 PB1 HTS: 101; UBC13 polyUb: -150

How did O=C1C(Cc2cnc[nH]2)NC(=S)N1c1ccccc1 (centres undefined) do in these assays?
Apaf1 inhib: 5; MEKK2wt PB1 HTS: 108; Pemphigus Ab inh: 99; MEKK2mut PB1 HTS: 15; MEKK3 PB1 HTS: 106; UBC13 polyUb: 86*; Casp3 counter: 2; UBC13 confirm: 104*

Results for CCCCn1c(=O)c(C(=O)Nc2ccccc2S(N)(=O)=O)c(O)c2ccccc21 ?
Apaf1 inhib: 11; MEKK2wt PB1 HTS: 108; Pemphigus Ab inh: 108; MEKK2mut PB1 HTS: 5; MEKK3 PB1 HTS: 102; UBC13 polyUb: 53*; Casp3 counter: -2; UBC13 confirm: 15

How did COc1ccc(/C=C/C2=CCN(C)CC2)cc1 do in these assays?
Apaf1 inhib: -8; MEKK2wt PB1 HTS: 104; Pemphigus Ab inh: 108; MEKK2mut PB1 HTS: -3; MEKK3 PB1 HTS: 94; UBC13 polyUb: 5
